# Compound activity as filed in PubChem.
# Most compounds without a hit are left out; they make up all but 3.7% or so of the library.
# Kir21 block: Kir2.1 (mouse) channel inhibition; B-score at 10 µM; AID 1672; hit rate 0.85% among 310,000; HEK293-Kir2.1, FluxOR thallium flux fluorescence; stronger effect = lower value;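 active means fluorescence ratio B-score at or below minus 3 SD of library scores, with starting-brightness B-score within 2 SD, cut at about -4.2 in these data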;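 further: channel flux triggered by added potassium and thallium sulfate stimulus; B-score of peak minus minimum fluorescence over baseline after thallium stimulus; more negative B-score means stronger Kir2.1 block with less thallium influx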
# KCNK9 block: human KCNK9 channel inhibition; Q9NPC2; HEK293 KCNK9, FluxOR thallium flux fluorescence; stronger effect = lower value; B-score at 10 µM; hit rate 1.2% among 310,000;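 active means ratio B-score over 3 SD below the library mean, with starting fluorescence within 5 SD of its mean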;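 further: negative B-score means less thallium flux so channel inhibition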
# KCNQ1 inh: human KCNQ1 channel inhibition; P51787; CHO-K1 KCNQ1, FluxOR thallium flux fluorescence; stronger effect = higher value; B-score at 10 µM; hit rate 1.3% among 310,000;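 active means compounds whose thallium flux B-score, printed positive for inhibition, exceeds three library SD while starting fluorescence stays within three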;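 further: channel opened by potassium depolarization with thallium stimulus after 20 min compound exposure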
# KCNK3 inh: human KCNK3 channel inhibition, primary screen; O14649; CHO-KCNK3 thallium flux, FluxOR fluorescence; stronger effect = lower value; B-score at 10 µM; hit rate 0.84% among 340,000;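 active means B-score under library mean minus 4 SD, starting fluorescence ratio at most library mean plus 5 SD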;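 further: more negative B-score means stronger inhibition of thallium flux through KCNK3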
# hERG rescue: compounds protecting human hERG from proarrhythmic drug block; Q12809; CHO-hERG, FluxOR thallium flux, dofetilide IC70 present; activation (rescue from dofetilide block), less the hit threshold, % at 10 µM; hit rate 0.51% among 310,000;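 active means activation above the mean of controls blocked by dofetilide plus 5 SD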;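 further: thallium influx through hERG after potassium depolarization seen as dye fluorescence rise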
# Target sequence (Q12809 whole entry, looked up): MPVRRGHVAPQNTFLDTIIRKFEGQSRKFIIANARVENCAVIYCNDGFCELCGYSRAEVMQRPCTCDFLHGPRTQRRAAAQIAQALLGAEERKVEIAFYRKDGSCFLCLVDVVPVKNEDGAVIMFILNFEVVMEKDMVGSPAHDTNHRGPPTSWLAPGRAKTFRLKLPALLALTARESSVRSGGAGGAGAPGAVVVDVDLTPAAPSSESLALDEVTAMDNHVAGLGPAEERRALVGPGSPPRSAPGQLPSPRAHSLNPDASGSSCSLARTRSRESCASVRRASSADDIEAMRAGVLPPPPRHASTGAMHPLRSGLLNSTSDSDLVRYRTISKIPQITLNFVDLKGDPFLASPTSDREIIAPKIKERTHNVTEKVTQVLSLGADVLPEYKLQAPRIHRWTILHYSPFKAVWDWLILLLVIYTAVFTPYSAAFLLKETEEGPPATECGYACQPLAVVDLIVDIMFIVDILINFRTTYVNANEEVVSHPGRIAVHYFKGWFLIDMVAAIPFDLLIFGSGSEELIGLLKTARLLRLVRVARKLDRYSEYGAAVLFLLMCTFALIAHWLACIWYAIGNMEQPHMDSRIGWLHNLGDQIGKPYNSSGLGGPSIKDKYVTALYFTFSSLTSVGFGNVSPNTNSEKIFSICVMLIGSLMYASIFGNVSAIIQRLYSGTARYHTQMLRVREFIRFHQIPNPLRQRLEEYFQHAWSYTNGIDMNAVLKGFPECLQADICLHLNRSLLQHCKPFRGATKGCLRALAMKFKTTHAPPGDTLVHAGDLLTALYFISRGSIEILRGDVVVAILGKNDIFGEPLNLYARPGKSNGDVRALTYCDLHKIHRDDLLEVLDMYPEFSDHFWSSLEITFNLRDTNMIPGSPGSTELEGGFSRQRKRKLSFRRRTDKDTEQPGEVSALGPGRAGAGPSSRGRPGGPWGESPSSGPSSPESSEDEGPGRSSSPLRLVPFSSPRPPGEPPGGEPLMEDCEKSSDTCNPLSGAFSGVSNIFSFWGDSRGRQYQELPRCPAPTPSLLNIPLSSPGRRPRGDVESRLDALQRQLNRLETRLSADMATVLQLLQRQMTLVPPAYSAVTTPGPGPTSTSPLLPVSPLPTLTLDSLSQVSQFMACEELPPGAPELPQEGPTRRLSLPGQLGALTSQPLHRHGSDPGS
# KCNQ1 pot: human KCNQ1 channel potentiation or activation; P51787; CHO-K1 KCNQ1, thallium flux FluxOR fluorescence; stronger effect = higher value; B-score at 10 µM; hit rate 0.35% among 310,000;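 active means fluorescence ratio B-score, a plate-corrected score, at least three library SD, with initial intensity B-score within 5 SD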
#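 Material: CHO-K1 cells stably expressing KCNQ1. Medium: assay buffer for compound exposure, DMSO matched across wells. Reagent: K+/Tl+ depolarizing stimulus. Compound dosing: single-concentration screen. Times: 37 °C overnight plating, 90-min dark dye load, 20-min compound pretreatment. Technique: FluxOR Tl+ flux fluorescence.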
# KCNK9 block conf: confirmation of human KCNK9 potassium channel inhibitors; inhibition, % at 10 µM; AID 492992; shares compounds with KCNK9 block; hit rate 43% among 4,900; HEK293 KCNK9 cells, FluxOR thallium flux fluorescence;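 active means thallium signal inhibited by more than 5 SD of the compound-free buffer control wells, on both duplicate plates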;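 further: 0% = assay buffer control wells without compound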
# Kir2-1 spec: selectivity of KCNK9 modulators against mouse Kir2.1; inhibition, % at 10 µM; Kir2.1 cells, FluxOR thallium flux fluorescence; hit rate 4% among 4,900; AID 492993; shares compounds with KCNK9 block;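 active means thallium signal drop more than 5 SD beyond the mean of the no-compound control wells, seen in both duplicate plates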;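 further: signal is fluorescence rise after thallium addition divided by baseline fluorescence; plate controls were assay buffer only for no effect and full block by chlorpromazine control for full effect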
# HEK293 Tl ctr: second counter-screen for KCNK9 modulators: effect in non-induced cells; shares compounds with KCNK9 block; non-induced KCNK9-HEK293, FluxOR thallium flux; inhibition, % at 10 µM; hit rate 40% among 4,900; AID 492997;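 active means thallium signal drop beyond 5 SD of the untreated control mean, on both duplicate plates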;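 further: plate controls were buffer only IC0 wells for no effect and SID17386958 at its maximal inhibitory level for full effect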
# KCNK3 confirm: human KCNK3 channel inhibition, confirmation assay; ratio percent of control, % at 10 µM; CHO-KCNK3 thallium flux, FluxOR fluorescence; 0% buffer, 100% carvedilol maximal block; hit rate 99% among 2,400; AID 651638; shares compounds with KCNK3 inh;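 active means ratio percent of control, averaged over triplicates, above buffer control mean plus 5 SD, cut at about 64% in these data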;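 further: ratio is the fluorescence rise from min to max over baseline after thallium stimulus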
# KCNK3 uninduced: counter-screen for KCNK3 inhibitors: effect in non-induced cells; non-induced KCNK3 parental cells, FluxOR thallium flux; stronger effect = lower value; thallium flux ratio (lower = more inhibition) at 10 µM; hit rate 40% among 2,400; shares compounds with KCNK3 inh;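 active means thallium flux ratio, averaged over three wells, more than 5 SD below the buffer control mean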;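 further: host cells are CHO cells without KCNK3 induction; ratio is peak minus trough fluorescence over baseline then normalized to buffer controls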
# Numbers without * were called inactive; i = inactive; nt = not tested or not shown.
SMILES,Kir21 block,KCNK9 block,KCNQ1 inh,KCNK3 inh,hERG rescue,KCNQ1 pot,KCNK3 confirm,KCNK3 uninduced,others
Oc1nc(Nc2cccc(Cl)c2)sc1/C=C1\C=Nc2ccccc21,-0.88,i,i,i,-16,i,nt,nt,
O=C(Nc1nnc(-c2ccc3c(c2)OCCO3)o1)C1CCCCC1,-0.45,i,i,i,-17,i,nt,nt,
CC1=NN(C(=O)COc2cc(C)ccc2C(C)C)C(O)(c2ccccc2)C1 (stereo not drawn),-0.01,-15*,i,-9.8*,-11,i,120*,0.16*,KCNK9 block conf=58%*;Kir2-1 spec=i;HEK293 Tl ctr=38%*
C/C(=N\NC(=O)COc1ccc(C(C)(C)C)cc1)c1cc2ccccc2o1,0.68,i,i,i,-3,i,nt,nt,KCNK9 block conf=i;Kir2-1 spec=i;HEK293 Tl ctr=i
O=C1CCCCC1C(Nc1ccc(Cl)cc1)c1ccccc1 (stereo not drawn),0.7,i,i,i,-8,i,nt,nt,
O=C(c1ccc(F)cc1)N1CCN(c2cc(N3CCCCC3)c(F)cc2[N+](=O)[O-])CC1,-0.49,i,i,i,-8,i,nt,nt,KCNK9 block conf=i;Kir2-1 spec=i;HEK293 Tl ctr=i
CCCCCCN=C1CC(C)(C)CC(=O)/C1=C(/O)CCC,0.09,-18*,i,-10*,-12,i,94*,i,KCNK9 block conf=66%*;Kir2-1 spec=i;HEK293 Tl ctr=40%*
O=C(CN1CCCCC1)Nc1c2c(nc3ccccc13)N(c1ccccc1)CC2,-0.2,i,i,i,-9,i,nt,nt,
CC1(c2ccccc2)CC(C)(C)N2C(=O)C(=O)c3cccc1c32 (stereo not drawn),-2.1,i,i,i,-17,i,nt,nt,KCNK9 block conf=i;Kir2-1 spec=i;HEK293 Tl ctr=i
COCCNCCCOc1ccc(C(C)(C)c2ccccc2)cc1,-3.2,i,i,i,-6,i,nt,nt,
Cc1ccc(C)c(S(=O)(=O)N2CCN(C(=O)[C@H](Cc3ccccc3)NC(=O)c3ccco3)CC2)c1,nt,nt,nt,i,nt,nt,nt,nt,
CC(C)CCN(C(=S)Nc1cccc(F)c1)C(C)c1cccs1 (stereo not drawn),0.28,-10*,i,-14*,-14,i,119*,0.15*,KCNK9 block conf=50%*;Kir2-1 spec=i;HEK293 Tl ctr=50%*
CC(C)(C)c1ccc(C(=O)CC(Sc2ccc(Cl)cc2)C(=O)O)cc1 (stereo not drawn),-1.8,i,i,i,-18,i,nt,nt,KCNK9 block conf=i;Kir2-1 spec=i;HEK293 Tl ctr=i
COc1ccc(-c2csc(Nc3ncccc3C)n2)cc1OC,-1.1,i,i,i,-3,i,nt,nt,
COc1ccc(OC)c(CCNC(=O)c2cccc(NC(=O)C3=C(C)OCCS3)c2)c1,0.46,-8.2*,i,-11*,-22,i,97*,i,KCNK9 block conf=38%*;Kir2-1 spec=i;HEK293 Tl ctr=i
COc1ccc(-c2ccc([C@H]3[C@@H]4C=CCC[C@@]4(C)C(=O)N3Cc3ccccc3)c(F)c2)cc1OC,-0.22,i,i,i,-7,i,nt,nt,
Cc1onc(-c2ccc(Cl)cc2)c1-c1ccnc(SCC(=O)Nc2ccc(C(C)C)cc2)n1,-2.1,-9.6*,i,-11*,-5,i,115*,i,KCNK9 block conf=40%*;Kir2-1 spec=i;HEK293 Tl ctr=29%*
COc1cc(/C=N/NC(=O)c2ccc(Cn3cc([N+](=O)[O-])cn3)o2)cc(Br)c1O,0.5,-16*,i,-11*,-22,i,99*,i,KCNK9 block conf=57%*;Kir2-1 spec=i;HEK293 Tl ctr=35%*
COc1ccc(CN(C(=O)CSc2nnc(-c3c[nH]c4ccccc34)o2)c2ccc(F)cc2)cc1OC,-0.7,-8.8*,i,-14*,-17,i,105*,0.13*,KCNK9 block conf=i;Kir2-1 spec=i;HEK293 Tl ctr=i
O=C(/C=C/c1cccc(C(F)(F)F)c1)Nc1cccc(C(F)(F)F)c1,0.16,i,9*,-11*,-5,i,107*,0.15*,KCNK9 block conf=i;Kir2-1 spec=i;HEK293 Tl ctr=i
COC(=O)c1cc2sccc2n1Cc1nc(-c2cccc(Cl)c2)oc1C,1.5,-8.5*,i,-8.7*,-1,i,93*,i,KCNK9 block conf=28%*;Kir2-1 spec=i;HEK293 Tl ctr=30%*
O=C(COc1cccc2cccnc12)N/N=C/c1cccn1-c1ccc(F)cc1,0.05,i,i,-8.7*,-21,i,108*,i,
O=C(Nc1cccc(F)c1)C1CCN(C(=O)c2ccc(Br)cc2)CC1,-0.02,i,i,i,-14,i,nt,nt,KCNK9 block conf=i;Kir2-1 spec=i;HEK293 Tl ctr=i
C/C(=N\Nc1nc(C)cc(-c2ccccc2)n1)c1cccc(N)c1,0.45,i,i,i,-6,i,nt,nt,
COCCNC(C(=O)Nc1cc(Cl)cc(Cl)c1)c1ccccc1 (stereo not drawn),0.59,-12*,i,-9.2*,-10,i,103*,i,KCNK9 block conf=44%*;Kir2-1 spec=i;HEK293 Tl ctr=40%*
SMILES,Kir21 block,KCNK9 block,KCNQ1 inh,KCNK3 inh,hERG rescue,KCNQ1 pot,KCNK3 confirm,KCNK3 uninduced,others
CSc1ccc(S(=O)(=O)NCC(=O)OCC(=O)N(Cc2ccccc2)C(C)C)cc1[N+](=O)[O-],-0.6,i,i,i,-18,i,nt,nt,
CCN(c1ccc(OC)cc1)S(=O)(=O)c1cc(-c2cc(C)no2)ccc1C(C)C,-0.08,-16*,i,-9.2*,-8,i,121*,0.14*,KCNK9 block conf=60%*;Kir2-1 spec=i;HEK293 Tl ctr=38%*
CC1CCN(S(=O)(=O)c2ccc3ncn(CC(=O)N(C)Cc4ccccc4)c(=O)c3c2)CC1,-0.02,i,i,-13*,-2,i,72*,i,
CNS(=O)(=O)c1cccc(C(=O)OCc2cc(=O)n3cc(Br)ccc3n2)c1,0.36,i,i,i,-14,i,nt,nt,
COc1ccc(/C=N\NC(=O)c2sccc2C)cc1Cn1nc(C)cc1C,-0.07,-8.2*,i,-8.8*,-15,i,88*,i,KCNK9 block conf=i;Kir2-1 spec=i;HEK293 Tl ctr=i
C=CCn1c(SCC(=O)Nc2ccccc2)nc2scc(-c3cccs3)c2c1=O,0.47,-11*,i,-9.5*,-5,i,114*,i,KCNK9 block conf=35%*;Kir2-1 spec=i;HEK293 Tl ctr=34%*
COCCn1c(=NC(=O)CSC(C)=O)sc2cc(OC)ccc21,0.05,-16*,i,-8.9*,-10,i,93*,i,KCNK9 block conf=60%*;Kir2-1 spec=i;HEK293 Tl ctr=26%*
CCN(CC(=O)Nc1c(F)cccc1F)C(=O)c1nn(C)c(=O)c2ccccc12,nt,nt,nt,i,nt,nt,nt,nt,
N#CCSc1nc2c(c(C3CC=CCC3)c1C#N)CCC2 (stereo not drawn),0.61,-8.4*,i,i,-14,i,107*,i,KCNK9 block conf=34%*;Kir2-1 spec=i;HEK293 Tl ctr=42%*
Cc1c(C(=O)c2ccccc2C(=O)O)sc2ccccc12,1.4,i,i,i,-3,i,nt,nt,
COc1cccc(C(=O)Nc2cc(Cl)c(O)c(Cl)c2)c1,1.2,i,i,i,-5,i,nt,nt,
